Results gathered from unrelated publications.
Compare with care: the assays were run in different laboratories.
Target: TGF-beta receptor type-1 (TGFBR1, Homo sapiens, UniProt P36897)

Structure (SMILES)	test	setting	endpoint	result
O=C(CSc1nc2nccnc2c(=O)n1CCc1ccccc1)Nc1nccs1	enzyme activity, inhibitor	10 µM	inhibition	1%
COc1cc2ncnc(Nc3ccc(F)c(Cl)c3)c2cc1OCCCN1CCOCC1	cell-free assay	0.5 µM	remaining signal	99.6%
CN1CC(Oc2cnc(C#N)cc2-c2ccn3nc(NC(=O)C4CC4)cc3c2)C1	enzyme activity, inhibitor	1 µM	inhibition	-9%
COc1cc(-c2cc(-c3ccc(N4CCNCC4)cc3)cnc2C)cc(OC)c1OC	enzyme activity, inhibitor	0.1 µM	inhibition	3%
N#CCCc1ccc2c(c1)-c1[nH]c3ccc([N+](=O)[O-])cc3c1CC(=O)N2	cell-free assay	0.5 µM	remaining signal	103%
NS(=O)(=O)c1cc(NC(=O)C2(c3ccccc3Cl)CC2)ccc1Oc1cccc(Cl)c1	cell-free assay, competition with immobilised ligand	1 µM	remaining binding	82%
Fc1ccc(-c2ncn(-c3ccc4ccccc4c3)c2-c2ccncc2)cc1	cell-free assay, TR-FRET	1 µM	inhibition	14%
Cc1cc(-n2nc(Cc3cc(F)cc(C(F)(F)F)c3)nc2C)ccc1C(N)=O	cell-free assay, competition with immobilised ligand	1 µM	remaining binding	94%
C=CC(=O)Nc1cc(Nc2nccc(Nc3cc(Cl)c(F)cc3C(C)(C)O)n2)c(OC)cc1N1CC[C@@H](N(C)C)C1	enzyme activity, inhibitor	1 µM	inhibition	42%
CCCCN(CCCC)C(=O)CN1C[C@H](c2cc(OC)c3c(c2)OCO3)[C@@H](C(=O)O)[C@@H]1CC(C)(C)CCC	cell-free assay, competition with immobilised ligand	1 µM	remaining binding	98.6%
Cc1sc(C(=O)NC2COC2)cc1-n1cc(NC(=O)Nc2c(F)cccc2Cl)cn1	enzyme activity, inhibitor	10 µM	remaining activity	104%
Cc1ccc(Nc2nccc(N(C)c3ccc4c(C)n(C)nc4c3)n2)cc1S(N)(=O)=O	cell-free assay	0.5 µM	remaining signal	103%
COc1cc(/C=C/C(=O)CC(=O)/C=C/c2ccc(O)c(OC)c2)ccc1O	enzyme activity, inhibitor	1 µM	activity vs control	82%
CCOC(=O)c1cc2cc(-c3cc(C(=O)NCc4ccc(C(=O)O)cc4)nn3C)ccc2[nH]1	cell-free assay, competition with immobilised ligand	0.1 µM	remaining binding	100%
Fc1ccc(-c2c(-c3ccncc3)ncn2-c2ccc(-c3ccccc3)cc2)cc1	cell-free assay, TR-FRET	1 µM	inhibition	21%
COc1cc(Cl)c(C(=O)N[C@@H](CN[C@H]2CC[C@@H](N)CC2)Cc2ccc(C#N)cc2)cc1-c1ccc(CN[C@H](C)c2ccc(C)cc2)o1	enzyme activity, inhibitor	1 µM	remaining activity	103%
CC(C)(O)[C@H]1CC[C@H](Nc2ccc3ncc(-c4cccc(C(F)(F)F)c4)n3n2)CC1	enzyme activity, inhibitor	1 µM	remaining activity	108%
CSc1cccnc1N1CCN(Cc2nc3ccccc3[nH]2)CC1	cell-free assay, competition with immobilised ligand	1 µM	remaining binding	100%
C#Cc1cccc(Nc2ncnc3cc(OCCOC)c(OCCOC)cc23)c1	cell-free assay	0.5 µM	remaining signal	99.1%
CC(C)(C)c1nc(-c2cccc(NS(=O)(=O)c3c(F)cccc3F)c2F)c(-c2ccnc(N)n2)s1	enzyme activity, inhibitor, radiometric	1 µM	remaining activity	22%
NS(=O)(=O)c1cc(NC(=O)Cc2ccccc2)ccc1Oc1cccc(Cl)c1	cell-free assay, competition with immobilised ligand	1 µM	remaining binding	100%
COc1cc(Nc2cnc(C#N)c(O[C@H](C)CN(C)C)n2)ncc1-c1cnn(C)c1	enzyme activity, inhibitor, radiometric	1 µM	remaining activity	122%
Fc1ccc(-c2c(-c3ccncc3)ncn2-c2ccc3ccccc3c2)cc1	cell-free assay, TR-FRET	1 µM	inhibition	21%
C[S+]([O-])c1ccc(-c2nc(-c3ccncc3)c(-c3ccc(F)cc3)[nH]2)cc1 (stereo not shown)	cell-free assay	0.5 µM	remaining signal	101%
C[C@H](c1cccc(C#N)c1)n1cc(Cl)cc(C(N)=O)c1=N	cell-free assay, competition with immobilised ligand	1 µM	remaining binding	100%
Fc1ccc(-c2ncn(-c3ccccc3)c2-c2ccncc2)cc1	cell-free assay, TR-FRET	1 µM	inhibition	31%
CCCOc1ccc([C@@H]2[C@@H](C(=O)O)[C@H](c3ccc4c(c3)OCO4)CN2CC(=O)Nc2c(CC)cccc2CC)cc1	cell-free assay, competition with immobilised ligand	1 µM	remaining binding	64%
Cc1ccc(C(=O)Nc2ccc(CN3CCN(C)CC3)c(C(F)(F)F)c2)cc1C#Cc1cnc2cccnn12	cell-free assay	23.5 nM	remaining signal	98%
